Our source for the folding enthalpy and Tm values is the array DNA melting data of Ke et al. (doi:10.1101/2024.01.08.574731).

Data set [1] is described as follows: folding enthalpy; higher = less favourable; fluorescence melt of hairpins on a sequencing array, two-state fit. The conditions noted are these: sodium 0.088 M. The method in brief: (§1)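 Melting temperature and folding enthalpy were derived from bootstrapped two-state fits. The fitted temperatures were raised by 9.35 °C to agree with UV melts, and four replicates were combined by inverse variance. The underlying data were Cy3 fluorescence images of library hairpins, with annealed Cy3 and quencher oligos, on a sequenced MiSeq flow cell in 50 mM Na-HEPES pH 8.0, 25 mM NaCl, taken in 2.5 °C steps up to 60 °C, normalised to pre-quench Cy3 and to control constructs.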

A short description of data set [2]: melting temperature; fluorescence melt of hairpins on a sequencing array, two-state fit, raised by 9.35 °C to match UV melts. The settings on record: sodium 0.088 M. A digest of the protocol:
as §1

For GGGTTACGAAAGTACCCC (((.(((....))).))), in data set [1], the folding enthalpy is -22.9 kcal/mol. For the same sequence, the Tm in data set [2] worked out at 52.1 °C.

GGCTCGGGAAACCGAGTC (.(((((....))))).): in data set [1], the folding enthalpy was -29.9 kcal/mol. In addition, the Tm in data set [2] turned out to be 61.5 °C.

For GCTCTCGAAAGAGAAAGC ((((((....)))..))), the folding enthalpy in data set [1] is -22.6 kcal/mol. Also, the Tm in data set [2] came out at 40 °C.

For the sequence GGCCGTCGAAAGACTGCC (((.(((....))).))), the folding enthalpy in data set [1] is -42.8 kcal/mol. Also, the Tm in data set [2] amounted to 56.8 °C.

On to GGGACCGGAAACGGTCTC (.(((((....))))).), for which the folding enthalpy in data set [1] is -13.2 kcal/mol. The Tm in data set [2] was 59.2 °C.

With GCCTGGCGAAAGCGTGGC (((..((....))..))), the folding enthalpy in data set [1] was -24.3 kcal/mol. Moreover, in data set [2], the Tm worked out at 58.9 °C.

As to GATCCAAACTTGGATC ((((((....)))))), the folding enthalpy in data set [1] was -39.4 kcal/mol. Further, in data set [2], the Tm came out at 53.1 °C.

As for GCCAGGCGAAAGCCAAGC ((..(((....)))..)), in data set [1], the folding enthalpy was -13.3 kcal/mol. Moreover, the Tm in data set [2] turned out to be 44.8 °C.

Turning to GGTCACGAAAGTGTACC ((((((....))).))), the folding enthalpy in data set [1] is -25.6 kcal/mol. Moreover, the Tm in data set [2] was determined as 51.5 °C.

For GATCCACGGGTGGATC ((((((....)))))), the folding enthalpy in data set [1] was -39.6 kcal/mol. Moreover, in data set [2], the Tm came out at 58.8 °C.

With GGTCTACGAAAGTAAACC (((.(((....))).))), in data set [1], the folding enthalpy is -26.2 kcal/mol. Further, the Tm in data set [2] was determined as 39.3 °C.

On to GATCTAGCGCTAGATC ((((((....)))))), for which the folding enthalpy in data set [1] was -45.9 kcal/mol. In addition, the Tm in data set [2] is 53.6 °C.

For the sequence GAGCCGCGAAAGCGCCTC (((.(((....))).))), the folding enthalpy in data set [1] is -16 kcal/mol. Moreover, in data set [2], the Tm is 46.4 °C.

In the case of GGAGTCGAAAGACATCC ((((((....))).))), the folding enthalpy in data set [1] was -18.2 kcal/mol. The Tm in data set [2] was determined as 42.8 °C.

For GTGGTAGCGAAAGCTCAC (((..(((....)))))), in data set [1], the folding enthalpy is -18.1 kcal/mol. In addition, the Tm in data set [2] was found to be 43.8 °C.

In the case of GTTGCCGAAAGGCCAAC ((((((....))).))), in data set [1], the folding enthalpy is -14.4 kcal/mol. For the same sequence, the Tm in data set [2] came out at 47.3 °C.

In the case of GTAAGGTCGAAAGACTAC (((..(((....)))))), in data set [1], the folding enthalpy is -13.1 kcal/mol. For the same sequence, the Tm in data set [2] was determined as 29.1 °C.

Take GTGGTCTCGAAAGAGCAC (((..(((....)))))): the folding enthalpy in data set [1] was -25.9 kcal/mol. Besides, in data set [2], the Tm came out at 48.8 °C.

With GCTGTGGCGAAAGCCAGC (((..(((....)))))), in data set [1], the folding enthalpy is -13.8 kcal/mol. The Tm in data set [2] is 52.2 °C.

GCTTCTCGAAAGAGTAGC (((.(((....))).))): in data set [1], the folding enthalpy was -31.1 kcal/mol. The Tm in data set [2] was 47.9 °C.

As for GATCTAGGGATAGATC ((((((....)))))), in data set [1], the folding enthalpy was -30.8 kcal/mol. In addition, the Tm in data set [2] came out at 42.3 °C.

Regarding GGAGATGGAAACATTTCC (((.(((....))).))), the folding enthalpy in data set [1] is -32.9 kcal/mol. Moreover, the Tm in data set [2] was determined as 39.2 °C.

For GCGTCGTCGAAAGACCGC (((..(((....)))))), the folding enthalpy in data set [1] was -19.3 kcal/mol. In data set [2], the Tm came out at 50.3 °C.

For GCCCTCCGAAAGGAGGC (((.(((....)))))), the folding enthalpy in data set [1] is -11.9 kcal/mol. The Tm in data set [2] was determined as 61.2 °C.

Regarding GAGTCCGAAAGGAAACTC ((((((....)))..))), in data set [1], the folding enthalpy is -19.4 kcal/mol. Further, in data set [2], the Tm stood at 40.2 °C.

As for GAAACTGGAAACAGTTCC (.(((((....))))).), in data set [1], the folding enthalpy is -19.3 kcal/mol. Further, the Tm in data set [2] was found to be 35.2 °C.

Take GAGACAGCGAAAGCTCTC (((..(((....)))))): the folding enthalpy in data set [1] was -9.49 kcal/mol. In addition, in data set [2], the Tm was found to be 45.5 °C.

As to GTTAGCGGAAACGCTGAC ((.((((....)))).)), the folding enthalpy in data set [1] is -29.4 kcal/mol. In addition, the Tm in data set [2] is 52.3 °C.

As to GGCGTCGCGAAAGCGGCC (((..(((....)))))), in data set [1], the folding enthalpy is -13 kcal/mol. Also, the Tm in data set [2] stood at 58.7 °C.

Turning to GCGCTGCGAAAGCAATGC ((..(((....)))..)), the folding enthalpy in data set [1] is -18 kcal/mol. In addition, the Tm in data set [2] came to 47.8 °C.

Consider GGAAGCGAAAGCTGGTCC ((((((....)))..))), for which the folding enthalpy in data set [1] was -11.6 kcal/mol. Also, in data set [2], the Tm amounted to 36 °C.

As to GCTCAATCGAAAGATAGC (((..(((....)))))), the folding enthalpy in data set [1] was -11.6 kcal/mol. Moreover, the Tm in data set [2] came to 31.9 °C.

Take GATCTGCGTGCAGATC ((((((....)))))): in data set [1], the folding enthalpy was -34.5 kcal/mol. Also, the Tm in data set [2] is 66.7 °C.

Turning to GCAAGTGCGAAAGCATGC (((..(((....)))))), in data set [1], the folding enthalpy is -14 kcal/mol. In addition, the Tm in data set [2] is 44.5 °C.

For the sequence GTAGATGGAAACATCCAC ((.((((....)))).)), in data set [1], the folding enthalpy is -16.9 kcal/mol. Further, the Tm in data set [2] worked out at 30.4 °C.

Regarding GTGGACGAAAGTCAACAC ((((((....)))..))), the folding enthalpy in data set [1] is -15.3 kcal/mol. The Tm in data set [2] worked out at 45.9 °C.

Regarding GCGATCGAAAGATGCCGC ((((((....)))..))), the folding enthalpy in data set [1] was -17 kcal/mol. In addition, the Tm in data set [2] amounted to 39.6 °C.
